Assay outcomes deposited in PubChem BioAssay by Johns Hopkins Ion Channel Center.
KCNQ1 act: human KCNQ1 channel potentiation or activation | 310,000 compounds, 0.35% hits | B-score at 10 µM | P51787 | CHO-K1 KCNQ1, thallium flux FluxOR fluorescence; stronger effect = higher value;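 active means fluorescence ratio B-score, a plate-corrected score, at least three library SD, with initial intensity B-score within 5 SD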
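Medium – assay buffer, equal DMSO in all wells · Material – CHO-K1 cell line with stable KCNQ1 potassium channel expression · Signal – kinetic FluxOR thallium fluorescence, 10-s 1-Hz baseline, 110-s post-stimulus read · Compound – single concentration per compound, DMSO matched to controls · Schedule – 37 °C overnight plating, 90-min dark dye load, 20-min compound pretreatment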
Kir21 inh: inhibitors of mouse Kir2.1 inward-rectifier potassium channel; B-score at 10 µM; P35561; HEK293-Kir2.1, FluxOR thallium flux fluorescence; stronger effect = lower value; 310,000 compounds, 0.85% hits;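 active means fluorescence ratio B-score at or below minus 3 SD of library scores, with starting-brightness B-score within 2 SD, cut at about -4.2 in these data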;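 further: channel flux triggered by added potassium and thallium sulfate stimulus; B-score of peak minus minimum fluorescence over baseline after thallium stimulus; more negative B-score means stronger Kir2.1 block with less thallium influx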
Target sequence (P35561 whole entry, looked up): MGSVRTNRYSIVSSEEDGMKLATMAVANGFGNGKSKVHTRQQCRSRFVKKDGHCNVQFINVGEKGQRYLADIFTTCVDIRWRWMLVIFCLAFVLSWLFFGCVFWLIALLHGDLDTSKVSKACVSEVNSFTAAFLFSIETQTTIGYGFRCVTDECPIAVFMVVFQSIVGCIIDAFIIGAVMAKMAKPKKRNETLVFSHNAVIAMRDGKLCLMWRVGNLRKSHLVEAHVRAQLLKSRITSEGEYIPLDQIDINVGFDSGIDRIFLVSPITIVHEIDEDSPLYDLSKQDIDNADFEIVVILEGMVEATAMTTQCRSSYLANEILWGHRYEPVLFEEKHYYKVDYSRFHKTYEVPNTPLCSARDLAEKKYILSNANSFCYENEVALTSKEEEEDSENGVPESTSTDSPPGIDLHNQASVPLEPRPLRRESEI
KCNK3 inh: human KCNK3 channel inhibition, primary screen. O14649. B-score at 10 µM. 340,000 compounds, 0.84% hits. CHO-KCNK3 thallium flux, FluxOR fluorescence; stronger effect = lower value;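 active means B-score under library mean minus 4 SD, starting fluorescence ratio at most library mean plus 5 SD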;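 further: more negative B-score means stronger inhibition of thallium flux through KCNK3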
KCNK9 inh: inhibitors of human KCNK9 two-pore domain potassium channel; HEK293 KCNK9, FluxOR thallium flux fluorescence; stronger effect = lower value; B-score at 10 µM; 310,000 compounds, 1.2% hits;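 active means ratio B-score over 3 SD below the library mean, with starting fluorescence within 5 SD of its mean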;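 further: negative B-score means less thallium flux so channel inhibition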
KCNQ1 inh: human KCNQ1 channel inhibition; CHO-K1 KCNQ1, FluxOR thallium flux fluorescence; stronger effect = higher value; P51787; B-score at 10 µM; AID 2642; 310,000 compounds, 1.3% hits;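 active means compounds whose thallium flux B-score, printed positive for inhibition, exceeds three library SD while starting fluorescence stays within three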;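 further: channel opened by potassium depolarization with thallium stimulus after 20 min compound exposure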
hERG rescue: shields human hERG channel from block by proarrhythmic agents; 310,000 compounds, 0.51% hits; AID 1511; Q12809; activation (rescue from dofetilide block), less the hit threshold, % at 10 µM; CHO-hERG, FluxOR thallium flux, dofetilide IC70 present;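 active means activation above the mean of controls blocked by dofetilide plus 5 SD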;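 further: thallium influx through hERG after potassium depolarization seen as dye fluorescence rise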
KCNK9 inh conf: human KCNK9 inhibitor confirmation; shares compounds with KCNK9 inh; HEK293 KCNK9 cells, FluxOR thallium flux fluorescence; inhibition, % at 10 µM; 4,900 compounds, 43% hits;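 active means thallium signal inhibited by more than 5 SD of the compound-free buffer control wells, on both duplicate plates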;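 further: 0% = assay buffer control wells without compound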
Kir21 sel: tests whether KCNK9 modulators also affect mouse Kir2.1; 4,900 compounds, 4% hits; shares compounds with KCNK9 inh; inhibition, % at 10 µM; Kir2.1 cells, FluxOR thallium flux fluorescence;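 active means thallium signal drop more than 5 SD beyond the mean of the no-compound control wells, seen in both duplicate plates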;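 further: signal is fluorescence rise after thallium addition divided by baseline fluorescence; plate controls were assay buffer only for no effect and full block by chlorpromazine control for full effect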
HEK293 Tl ctr: non-induced cell nonspecific activity of KCNK9 modulators. 4,900 compounds, 40% hits. AID 492997. shares compounds with KCNK9 inh. inhibition, % at 10 µM. non-induced KCNK9-HEK293, FluxOR thallium flux;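 active means thallium signal drop beyond 5 SD of the untreated control mean, on both duplicate plates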;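 further: plate controls were buffer only IC0 wells for no effect and SID17386958 at its maximal inhibitory level for full effect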
An asterisk follows results filed as active; i = inactive; . = no result shown. Hits are enriched below; roughly 3.7% of the tested compounds scored in any of these assays.

SMILES | KCNQ1 act | Kir21 inh | KCNK3 inh | KCNK9 inh | KCNQ1 inh | hERG rescue | KCNK9 inh conf | Kir21 sel | HEK293 Tl ctr
COc1ccc2cc(C(=O)C3CCCN(C(=O)c4cnn(C(C)C)c4)C3)ccc2c1 (stereo not given) | i | -0.95 | i | i | i | -9 | i | i | i
COc1ccc(Cn2nc(C)n(N(C)c3ncc(C(F)(F)F)cc3Cl)c2=O)cc1 | i | -0.52 | i | i | i | -5 | i | i | i
Cc1cc(C)cc(Oc2nc(C(F)(F)F)nc3ccccc23)c1 | i | 0.52 | i | i | i | -3 | i | i | 24%*
Cc1cccc(NC(=O)CN2CCC(C(=O)c3ccc4c(c3)OCCO4)CC2)c1 | i | 1.6 | i | i | i | -10 | i | i | i
Cc1cc(C)cc(SCc2noc(C(=O)NCC3CC3)c2C(=O)NCC2CC2)c1 | i | -0.88 | . | i | i | -6 | i | i | i
Cc1cc(Cl)ccc1C(=O)C1CCCN(C(=O)c2cnsn2)C1 (stereo not given) | i | -1.8 | i | i | i | -7 | i | i | i
COc1ccccc1NS(=O)(=O)c1cc(NC(=O)C(C)C)ccc1N1CCCCC1 | i | 0.79 | i | -11* | i | -4 | 52%* | i | 35%*
O=C(NCCc1ccccc1)c1ccc2nc(N3CCOCC3)sc2c1 | i | 1 | i | i | i | -8 | . | . | .
Cc1ccc(C(=O)CSc2nc(N)cc(=O)[nH]2)cc1 | i | -1.2 | i | i | i | -9 | . | . | .
Cc1ccc(CN(C(=O)COc2ccc(Br)cc2)C2CCS(=O)(=O)C2)o1 (stereo not given) | i | 0.57 | i | i | i | -6 | . | . | .
COc1cc(OC)nc(Oc2ccccc2C(=O)Oc2ccc(Cl)cc2)n1 | i | 0 | i | -9* | i | 1 | 44%* | i | 39%*
Brc1ccc(CSc2nccn2-c2ccccc2)cc1 | i | -1.4 | i | i | i | -8 | i | i | i
O=C(NC(=S)Nc1ccccc1)c1ccc(-c2ccccc2)cc1 | i | -0.52 | i | i | i | -6 | . | . | .
Cc1nnsc1C(=O)Nc1ccc(S(=O)(=O)N2CCC(C)CC2)cc1 | i | -0.5 | i | i | i | -6 | . | . | .
C=CC[C@H](CC(=O)NCCO)C(=O)N[C@H](COC(=O)[C@H](CC=C)CC(=O)OC(C)(C)C)Cc1c[nH]c2ccccc12 | . | . | i | . | . | . | . | . | .
c1ccc(-c2cc3c(N4CCN(c5ncccn5)CC4)ncnc3s2)cc1 | i | 0.66 | i | i | i | -10 | i | i | i
COc1ccc(Nc2ncnc3ccccc23)c(OC)c1 | i | 1.3 | i | i | i | 1 | . | . | .
Cc1oc2c(cc(NS(=O)(=O)c3ccc(F)cc3)c3ccccc32)c1C(=O)O | i | -0.18 | i | i | i | -4 | . | . | .
Cc1ccc(-c2nn(-c3cc(Cl)ccc3[N+](=O)[O-])c(=O)c3ccccc23)cc1C | i | -0.67 | i | i | i | -9 | i | i | i
CCC(=O)N(CCC(c1ccc(C)cc1)c1ccco1)Cc1ccco1 (stereo not given) | i | -2.7 | i | -16* | i | -12 | 68%* | i | 46%*
O=S(=O)(c1cccc(F)c1)N1CCN(Cc2ccc3c(c2)OCO3)CC1 | i | 1.7 | i | i | i | -10 | i | i | i
O=C(c1ccc(F)cc1)N1CCCC(c2ccccc2)C1 (stereo not given) | i | -0.01 | i | -8.8* | i | -11 | 36%* | i | i
COc1ccc(C(=O)C2CCCN(C(=O)c3ccc4cc[nH]c4c3)C2)c(C)c1 (stereo not given) | i | -0.42 | i | i | i | -21 | i | i | i
CCOC(=O)CSc1nc(C2CC2)cc(-c2ccc(Cl)cc2)c1C#N | i | -2.1 | i | -9.5* | i | -4 | 54%* | i | i
CCOC(=O)c1[nH]c(CN2CCN(c3ccc(OC)cc3)CC2)c(C(=O)OCC)c1C | i | -0.18 | i | i | i | -8 | i | i | i
SMILES | KCNQ1 act | Kir21 inh | KCNK3 inh | KCNK9 inh | KCNQ1 inh | hERG rescue | KCNK9 inh conf | Kir21 sel | HEK293 Tl ctr
Cc1cccc(C(=O)NC(=S)Nc2cccc3nc(C)ccc23)c1 | i | -0.28 | i | i | i | -7 | i | i | i
Cc1ccc(S[C@@H](CCN2CC[C@H](C)CCC2=O)c2ccccc2)cc1 | i | -1.2 | i | -9.4* | i | -7 | 66%* | i | 34%*
O=C(O)CN1C(=O)/C(=C\c2cccc(OCc3ccccc3F)c2)SC1=S | i | 0.47 | i | i | i | -9 | i | i | i
COc1cccc(CN2CCN(Cc3ccccc3C(F)(F)F)CC2)c1 | i | -0.34 | i | i | i | -10 | i | i | i
COc1ccc(-n2nc([N+](=O)[O-])c(=NCCc3ccc(C)cc3)n2O)cc1 | i | -0.18 | i | i | i | -13 | i | i | i
O=C(NCCc1ccccc1)c1ccc2c(c1)OCCO2 | i | 0.87 | i | i | i | -4 | i | i | i
O=C(COC(=O)c1ccccc1F)Nc1ccc(S(=O)(=O)N2CCOCC2)cc1 | . | . | i | . | . | . | . | . | .
C(COC1CC2CC1C1C2CC2OC21)OC1CC2CC1C1C2CC2OC21 (stereo not given) | . | . | i | . | . | . | . | . | .
COc1ccc(CNc2ncc(-c3cccc([N+](=O)[O-])c3)n2C)c(OC)c1OC | i | -0.05 | i | i | i | -15 | . | . | .
COc1ccc(-c2csc3ncnc(N4CCN(Cc5ccccc5)CC4)c23)cc1 | i | 0.67 | i | i | i | -20 | . | . | .
Cc1ccc(OCCn2cnc3cc([N+](=O)[O-])ccc3c2=O)cc1 | i | 1.1 | i | i | i | -19 | i | i | i
COc1ccc(-c2noc(CN3CCC(Cc4ccccc4)CC3)n2)cc1 | i | 0.63 | i | i | i | -10 | i | i | i
O=c1c(Cc2ccc(Cl)cc2)c(O)ccn1Cc1cccc(Cl)c1 | i | -0.19 | i | i | i | -10 | i | i | i
Cc1ccc(Cl)cc1N1CCN(C(=O)CN(c2ccccc2)S(=O)(=O)N(C)C)CC1 | i | 0.27 | i | -9* | i | -13 | 28%* | i | 34%*
Oc1c(C=C2N=c3ccccc3=N2)sc(=S)n1-c1ccccc1 | i | 0.78 | i | i | i | -8 | . | . | .
